Source: ChEMBL document CHEMBL1139385, “Structural analysis of ARC-type inhibitor (ARC-1034) binding to protein kinase A catalytic subunit and rational design of bisubstrate analogue inhibitors of basophilic protein kinases” (J Med Chem, 2009)
Where a SMILES comes first, the peptide text is derived from it. [ ]: non-standard residue; d: D form. The star is where a group is joined. Adenosine(5'-uronoyl) = Nc1ncnc2c1ncn2[C@@H]1O[C@H](C(=O)*)[C@@H](O)[C@H]1O; Ahx = NCCCCCC(=O)O

Columns and labels:
[1] = molecular target: Glycogen synthase kinase-3 beta (Homo sapiens) (UniProt P49841); test: Inhibition of GSK3-beta at 100 nM relative to control
How it was run: (§1)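 Activity is expressed as percent inhibition versus control incubations lacking inhibitor. Values are means of duplicate determinations.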

[2] = molecular target: Ribosomal protein S6 kinase alpha-4 (Homo sapiens) (UniProt O75676); test: Inhibition of MSK2 at 100 nM relative to control; how it was run: as §1
[3] = molecular target: Rho-associated protein kinase 1 (Homo sapiens) (UniProt Q13464); test: Inhibition of ROCK1 at 100 nM relative to control; how it was run: as §1
[4] = molecular target: RAC-alpha serine/threonine-protein kinase (Homo sapiens) (UniProt P31749); test: Inhibition of AKT1 at 100 nM relative to control; how it was run: as §1
[5] = molecular target: Calcium/calmodulin-dependent protein kinase type II subunit beta (Homo sapiens) (UniProt Q13554); test: Inhibition of CaMK2beta at 100 nM relative to control; how it was run: as §1
[6] = molecular target: Protein kinase C beta type (Homo sapiens) (UniProt P05771); test: Inhibition of PKCbeta1 at 100 nM relative to control; how it was run: as §1
[7] = molecular target: CDK2/Cyclin A1 (Homo sapiens) (UniProt P24941+P78396); test: Inhibition of Cdk2/cyclin A at 100 nM relative to control; type: protein-complex assay; how it was run: as §1
[8] = molecular target: Serine/threonine-protein kinase D2 (Homo sapiens) (UniProt Q9BZL6); test: Inhibition of PKD2 at 100 nM relative to control; how it was run: as §1
[9] = molecular target: Ribosomal protein S6 kinase alpha-5 (Homo sapiens) (UniProt O75582); test: Inhibition of MSK1 at 100 nM relative to control; how it was run: as §1
[10] = molecular target: Serine/threonine-protein kinase PAK 3 (Homo sapiens) (UniProt O75914); test: Inhibition of PAK3 at 100 nM relative to control; how it was run: as §1
[11] = molecular target: Protein kinase C theta type (Homo sapiens) (UniProt Q04759); test: Inhibition of PKCtheta at 100 nM relative to control; how it was run: as §1
[12] = molecular target: Protein kinase C gamma type (Homo sapiens) (UniProt P05129); test: Inhibition of PKCgamma at 100 nM relative to control; how it was run: as §1
[13] = molecular target: Death-associated protein kinase 3 (Homo sapiens) (UniProt O43293); test: Inhibition of DAPK3 at 100 nM relative to control; how it was run: as §1
Chain of Death-associated protein kinase 3 (Homo sapiens) (O43293 whole entry, looked up): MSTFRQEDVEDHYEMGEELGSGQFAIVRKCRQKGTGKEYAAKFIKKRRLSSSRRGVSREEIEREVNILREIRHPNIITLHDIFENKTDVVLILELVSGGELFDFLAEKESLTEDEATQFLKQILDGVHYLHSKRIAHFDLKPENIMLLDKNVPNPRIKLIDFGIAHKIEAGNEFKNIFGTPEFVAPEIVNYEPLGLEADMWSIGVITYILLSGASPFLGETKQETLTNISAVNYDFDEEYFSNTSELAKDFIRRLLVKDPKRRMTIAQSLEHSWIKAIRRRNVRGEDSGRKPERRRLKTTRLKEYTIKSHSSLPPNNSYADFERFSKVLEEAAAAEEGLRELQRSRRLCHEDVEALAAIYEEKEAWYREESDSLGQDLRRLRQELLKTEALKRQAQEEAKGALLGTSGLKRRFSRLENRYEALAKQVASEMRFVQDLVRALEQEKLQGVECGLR

Chain of Protein kinase C beta type (Homo sapiens) (P05771 2-671 limits assumed): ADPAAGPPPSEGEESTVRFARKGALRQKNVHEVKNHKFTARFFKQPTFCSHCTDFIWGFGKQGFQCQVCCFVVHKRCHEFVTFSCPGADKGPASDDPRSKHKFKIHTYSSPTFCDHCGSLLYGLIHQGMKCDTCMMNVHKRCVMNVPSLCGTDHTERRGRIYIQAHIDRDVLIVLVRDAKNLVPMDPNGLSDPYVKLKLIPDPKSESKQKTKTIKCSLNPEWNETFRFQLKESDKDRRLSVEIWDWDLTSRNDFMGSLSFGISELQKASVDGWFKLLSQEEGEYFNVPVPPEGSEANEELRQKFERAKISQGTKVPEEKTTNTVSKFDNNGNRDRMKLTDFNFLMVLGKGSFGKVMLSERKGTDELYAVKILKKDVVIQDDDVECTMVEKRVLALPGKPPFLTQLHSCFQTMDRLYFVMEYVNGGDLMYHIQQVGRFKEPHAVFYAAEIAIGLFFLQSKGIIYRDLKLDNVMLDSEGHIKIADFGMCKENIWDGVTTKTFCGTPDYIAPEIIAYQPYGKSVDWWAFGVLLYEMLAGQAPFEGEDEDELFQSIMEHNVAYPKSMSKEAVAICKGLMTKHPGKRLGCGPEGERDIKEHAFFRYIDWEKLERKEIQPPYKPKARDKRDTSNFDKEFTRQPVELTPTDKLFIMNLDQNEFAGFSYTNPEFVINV
Chain of Serine/threonine-protein kinase D2 (Homo sapiens) (Q9BZL6 whole entry): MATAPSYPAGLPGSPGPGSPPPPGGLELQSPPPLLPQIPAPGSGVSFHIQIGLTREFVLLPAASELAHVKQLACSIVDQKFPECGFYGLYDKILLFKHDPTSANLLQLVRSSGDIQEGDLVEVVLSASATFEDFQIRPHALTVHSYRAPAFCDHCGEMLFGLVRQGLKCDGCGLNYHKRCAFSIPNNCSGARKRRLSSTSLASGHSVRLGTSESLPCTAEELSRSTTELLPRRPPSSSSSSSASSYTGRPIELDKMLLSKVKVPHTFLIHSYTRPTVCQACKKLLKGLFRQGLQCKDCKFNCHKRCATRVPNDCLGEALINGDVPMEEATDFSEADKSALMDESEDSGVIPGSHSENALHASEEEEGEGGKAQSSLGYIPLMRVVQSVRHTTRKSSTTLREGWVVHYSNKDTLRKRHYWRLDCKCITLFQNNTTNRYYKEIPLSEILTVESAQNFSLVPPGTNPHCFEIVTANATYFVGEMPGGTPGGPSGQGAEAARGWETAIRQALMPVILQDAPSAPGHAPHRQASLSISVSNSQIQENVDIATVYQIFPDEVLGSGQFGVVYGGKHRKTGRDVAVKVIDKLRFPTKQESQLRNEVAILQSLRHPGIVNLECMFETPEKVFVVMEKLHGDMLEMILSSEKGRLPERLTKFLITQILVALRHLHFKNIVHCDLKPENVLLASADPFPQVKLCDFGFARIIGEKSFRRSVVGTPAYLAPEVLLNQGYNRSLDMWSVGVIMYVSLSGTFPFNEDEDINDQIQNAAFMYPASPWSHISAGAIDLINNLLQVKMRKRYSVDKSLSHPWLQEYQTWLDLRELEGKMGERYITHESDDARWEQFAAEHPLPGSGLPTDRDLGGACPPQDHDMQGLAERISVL
Chain of Protein kinase C theta type (Homo sapiens) (Q04759 whole entry, looked up): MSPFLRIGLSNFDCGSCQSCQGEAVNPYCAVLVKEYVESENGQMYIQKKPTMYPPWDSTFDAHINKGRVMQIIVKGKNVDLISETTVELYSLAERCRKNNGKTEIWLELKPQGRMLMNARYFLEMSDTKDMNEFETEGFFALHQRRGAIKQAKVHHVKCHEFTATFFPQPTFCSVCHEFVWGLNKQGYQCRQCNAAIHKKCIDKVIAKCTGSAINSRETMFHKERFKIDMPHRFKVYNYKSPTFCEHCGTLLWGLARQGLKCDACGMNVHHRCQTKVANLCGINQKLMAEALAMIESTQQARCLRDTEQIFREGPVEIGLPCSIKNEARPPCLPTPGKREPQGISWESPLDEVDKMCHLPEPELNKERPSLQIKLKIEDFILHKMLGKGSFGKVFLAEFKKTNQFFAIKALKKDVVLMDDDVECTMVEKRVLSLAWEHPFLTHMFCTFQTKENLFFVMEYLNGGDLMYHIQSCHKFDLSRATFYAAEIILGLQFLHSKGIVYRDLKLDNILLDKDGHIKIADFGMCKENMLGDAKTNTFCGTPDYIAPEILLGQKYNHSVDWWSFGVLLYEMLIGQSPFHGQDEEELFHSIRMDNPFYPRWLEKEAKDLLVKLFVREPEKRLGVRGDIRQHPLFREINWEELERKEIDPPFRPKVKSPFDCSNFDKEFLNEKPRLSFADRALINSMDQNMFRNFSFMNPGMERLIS
Chain of Serine/threonine-protein kinase PAK 3 (Homo sapiens) (O75914 whole entry, looked up): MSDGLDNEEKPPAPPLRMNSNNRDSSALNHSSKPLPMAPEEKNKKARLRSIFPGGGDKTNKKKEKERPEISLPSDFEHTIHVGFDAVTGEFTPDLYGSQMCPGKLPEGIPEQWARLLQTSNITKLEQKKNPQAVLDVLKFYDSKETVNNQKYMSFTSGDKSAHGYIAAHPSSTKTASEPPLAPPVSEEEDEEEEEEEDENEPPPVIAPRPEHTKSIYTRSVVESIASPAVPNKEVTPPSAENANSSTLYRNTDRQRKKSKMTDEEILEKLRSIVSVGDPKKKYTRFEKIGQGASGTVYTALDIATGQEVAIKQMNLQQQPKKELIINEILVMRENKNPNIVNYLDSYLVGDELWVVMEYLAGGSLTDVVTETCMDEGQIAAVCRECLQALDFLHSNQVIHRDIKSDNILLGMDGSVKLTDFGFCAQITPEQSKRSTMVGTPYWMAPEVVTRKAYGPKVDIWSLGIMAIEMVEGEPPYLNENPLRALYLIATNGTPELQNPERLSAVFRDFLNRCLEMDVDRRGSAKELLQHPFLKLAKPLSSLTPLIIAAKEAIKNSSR
Chain of Ribosomal protein S6 kinase alpha-5 (Homo sapiens) (O75582 whole entry, looked up): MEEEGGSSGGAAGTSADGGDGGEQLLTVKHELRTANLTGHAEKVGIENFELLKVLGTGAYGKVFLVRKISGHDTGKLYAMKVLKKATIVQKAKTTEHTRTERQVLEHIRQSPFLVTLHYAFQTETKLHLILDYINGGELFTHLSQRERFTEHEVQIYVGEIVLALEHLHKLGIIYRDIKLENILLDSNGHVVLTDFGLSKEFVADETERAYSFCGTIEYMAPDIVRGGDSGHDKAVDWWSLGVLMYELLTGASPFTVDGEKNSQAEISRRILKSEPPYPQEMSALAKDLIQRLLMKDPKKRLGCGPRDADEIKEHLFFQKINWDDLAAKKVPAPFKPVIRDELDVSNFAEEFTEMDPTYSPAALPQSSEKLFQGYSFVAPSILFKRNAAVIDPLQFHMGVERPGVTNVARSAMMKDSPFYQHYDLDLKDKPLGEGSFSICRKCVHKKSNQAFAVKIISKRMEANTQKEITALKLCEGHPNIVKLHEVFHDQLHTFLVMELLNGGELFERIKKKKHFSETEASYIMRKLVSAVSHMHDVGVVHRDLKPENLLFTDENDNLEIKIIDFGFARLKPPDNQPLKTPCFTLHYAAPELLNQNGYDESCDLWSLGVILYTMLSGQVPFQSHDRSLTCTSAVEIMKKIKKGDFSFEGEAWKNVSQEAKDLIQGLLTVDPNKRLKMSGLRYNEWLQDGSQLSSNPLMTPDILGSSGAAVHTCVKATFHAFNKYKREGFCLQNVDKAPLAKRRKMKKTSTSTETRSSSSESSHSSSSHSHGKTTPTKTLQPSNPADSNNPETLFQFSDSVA

`N=C(N)NCCC[C@@H](NC(=O)[C@@H](CCCNC(=N)N)NC(=O)[C@@H](CCCNC(=N)N)NC(=O)[C@@H](CCCNC(=N)N)NC(=O)[C@@H](CCCNC(=N)N)NC(=O)[C@@H](CCCNC(=N)N)NC(=O)CCCCCNC(=O)[C@@H](CCCCN)NC(=O)CCCCCNC(=O)[C@H]1O[C@@H](n2cnc3c(N)ncnc32)[C@H](O)[C@@H]1O)C(N)=O` ({Adenosine(5'-uronoyl)-Ahx}-[dK][Ahx][dR][dR][dR][dR][dR][dR]-NH2) showed an inhibition [1] of 16%, an inhibition [2] of 109% and an inhibition [3] of 105%. The inhibition [4] was 89%, the inhibition [5] was 16% and the inhibition [6] was 97%. The inhibition [7] was 0%, the inhibition [8] was 37% and the inhibition [9] was 105%. It also gave an inhibition [10] of 74%, an inhibition [11] of 97% and an inhibition [12] of 107%. For the same compound, the inhibition [13] was 22%.
